# Source: PubChem (several laboratories)
# HIV Rev-RRE inh: HIV-1 Rev-RRE binding inhibitors, primary screen, biochemical, FRET, protein-RNA interaction; inhibition, % at 8 µM; 0.79% of 97,000 active; Rev peptide-RRE RNA binding; P05866; AID 704, 2007;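 active = inhibition above the screen-wide mean plus 3 SD, cut at about 35% in these data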;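 note: 0% = median DMSO wells and 100% = median Neomycin B control wells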
#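 Assay system: Rev peptide and RRE RNA, both fluorescently labelled; times: 5 min preincubation and 15 min binding, 25 °C; detection: FRET, ex 480 nm, em 540 and 671 nm; read-out basis: % inhibition from 671/540 nm acceptor-to-donor ratio, scaled between controls; benchmarks: DMSO low control, neomycin B high control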
# CYP2C19 inh: blockers of cytochrome P450 2C19 activity – biochemical, luminescence, ADME assay, primary screen | CYP2C19 Supersomes, luciferin-H EGE luminescence, 30 min | inhibition, % at 5 µM | 21% of 96,000 active | AID 778, 2007;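 active = CYP2C19 inhibition above a set limit at 5 µM in the primary screen, cut at about 50% in these data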;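 note: plate controls were negative control wells for no effect and 2.5 mM tranylcypromine positive control for full effect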
# Cav3 T inh: Cav3.2 calcium influx blockers – cell-based, Fluo-4 calcium fluorescence, FDSS, MLSMR library, primary screen; Voltage-dependent T-type calcium channel subunit alpha-1H (Homo sapiens), O95180; Cav3.2-expressing cells; stronger effect = lower value; B-score at 10 µM; 4% of 100,000 active; AID 449739, 2010;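 active = single-dose well whose peak fluorescence ratio is a statistical outlier from its plate by either plate-standardised score or position-corrected B-score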
# CYP2C19 activ: human CYP2C19 activators, primary screen, biochemical, luminescence. AID 1025, 2008. recombinant CYP2C19, luciferin-H EGE luminescence; stronger effect = higher value; 0 = fully inhibited enzyme, 1 = untreated enzyme. 96,000 tested, under 10 active. Cytochrome P450 2C19 (Homo sapiens), P33261. activation factor at 5 µM;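 active = activation factor of at least 2 at 5 µM in the primary screen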;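 note: 0 = wells with 2.5 mM tranylcypromine and 1 = vehicle-only wells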
# CYP2C9 activ: human CYP2C9 activators, primary screen, biochemical, luminescence; 1.4% of 96,000 active; recombinant CYP2C9, luciferin-H conversion; stronger effect = higher value; factor 1 = untreated enzyme, 0 = blocked; Cytochrome P450 2C9 (Homo sapiens), P11712; activation factor at 5 µM;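 active = activation factor of 2 or more for CYP2C9 at a 5 µM dose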;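 note: 0 = sulfaphenazole-blocked wells and 1 = vehicle-only wells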
# CYP2C9 inh: blockers of cytochrome P450 2C9 activity – biochemical, luminescence, ADME assay, primary screen; CYP2C9 Supersomes, luciferin-H conversion; inhibition, % at 5 µM; 20% of 96,000 active; AID 777, 2007;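 active = blocking of liver enzyme CYP2C9 beyond about 50% at 5 µM, limit read from the data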
# Numbers without * were called inactive; x = no result given; [ ] = dose if it differs, or a comment. Shown are actives, neighbours in structure and some others; about 27% of the full set was active somewhere.
SMILES,HIV Rev-RRE inh,CYP2C19 inh,Cav3 T inh,CYP2C19 activ,CYP2C9 activ,CYP2C9 inh
COc1ccc(CNC2CCCCC2C)c(OC)c1 (configuration not stated),x,62.4*,-0.402,0.4,0.9,6.9
Cc1cc(C)nc(N2CCCC(C(=O)NCCC3=CCCCC3)C2)n1 (configuration not stated),1.4,73.3*,0.632,0.3,1.6,-60.0
CCOC(=O)N1CCN(C(=O)c2cc(C)no2)CC1,x,71.2*,x,0.3,1.1,-6.0
COc1ccc(CCNC(=O)CSc2nnnn2-c2ccccc2OC)cc1OC,2.6,31.8,x,0.7,0.7,29.0
CCOC(=O)c1cnc(SC)nc1Nc1cccc2ccccc12,5.9,x,-1.62,x,x,x
CCn1cnc2cc(NCc3ccncc3)ccc21,0.5,48.9,0.896,0.5,0.4,62.5*
CC(=O)Oc1ccc2oc(=O)c3c(c2c1)CCCN3C(=O)CN1CCN(c2ncccn2)CC1,5.2,16.9,1.17,0.8,0.8,19.5
C=CCn1c(N)c(C(=O)OC(C)(C)C)c2nc3ccccc3nc21,17.2,63.4*,0.925,0.4,0.2,76.8*
CCOc1ccccc1N1CCN(S(=O)(=O)c2ccc(F)c(F)c2)CC1,10.7,45.1,-3.67,0.5,0.6,38.2
Cc1cc(NC(=O)CCC(=O)N(CC(=O)NC2CCCC2)Cc2ccc(F)cc2)no1,1.8,12.0,0.161,0.9,0.8,19.0
CCOC(=O)Cn1c(=NC(=O)CSC(C)=O)sc2ccccc21,x,39.9,-9.42*,0.6,0.2,81.0*
C=CCc1ccccc1OCC(O)CN1CCN(c2ccccc2F)CC1 (configuration not stated),13.4,65.6*,-2.4,0.3,0.5,54.8*
CC1=CC(C)=Nc2ccc(C)cc2N1,9.6,-10.5,0.415,1.1,1.1,-11.3
O=C(O)C1(c2cccc(Cl)c2)CCC1,8.1,-1.2,-0.735,1,0.9,7.6
COc1ccc(Cl)cc1NC(=O)CN(C(=O)c1ccco1)C1CCCCC1,13.0,45.5,x,0.5,0.5,48.0
Cc1cc(C)c(S(=O)(=O)N2CCN(c3ccc([N+](=O)[O-])c(NCC4CCCO4)c3)CC2)c(C)c1 (configuration not stated),6.6,36.0,-1.35,0.6,0.4,56.1*
CCCn1c(SCC(=O)NCCc2ccc(Cl)cc2Cl)n[nH]c1=O,-2.3,26.8,0.0852,0.7,0.6,35.4
COC(=O)c1nn(-c2ccccc2)c(=O)cc1Oc1ccccc1,5.7,11.4,0.794,0.9,0.9,5.9
CC1CCN(S(=O)(=O)c2cccc(C(=O)O)c2)CC1,9.6,-9.5,-3.46,1.1,1,-3.8
CCn1c(-c2cccnc2Cl)nc2cc(Cl)c(Cl)cc21,7.5,49.6,-0.334,0.5,0.3,67.1*
COc1ccc(OC)c(C(=O)CSc2nc3cccnc3n2C)c1,4.1,98.2*,-0.373,0,0.2,77.2*
CCCCCNc1nc(NCCCO)c(C#N)c2c1CN(C)CC2,1.3,23.9,0.879,0.8,0.5,54.3*
CCCC1(c2ccccc2)NC(=O)N(CCN2C(=O)c3ccccc3C2=O)C1=O (configuration not stated),2.3,89.3*,1.7,0.1,0.6,37.7
CCCn1cc(SCC(=O)NCc2ccco2)c2ccccc21,8.9,51.5*,-0.773,0.5,1.8,-79.2
O=C(CCNc1n[nH]c(=O)[nH]c1=O)N1CCOCC1,3.0,-12.7,-0.156,1.1,1.1,-14.0
SMILES,HIV Rev-RRE inh,CYP2C19 inh,Cav3 T inh,CYP2C19 activ,CYP2C9 activ,CYP2C9 inh
CN(CC(=O)NCc1ccco1)S(=O)(=O)c1cccc2cccnc12,2.2,13.4,-0.232,0.9,1.5,-50.4
C(#Cc1ccccc1)CN1CCN(c2ccccn2)CC1,8.8,98.5*,-1.27,0,0.2,76.1*
Cn1c2ccc(F)cc2c2ncn(Cc3ccco3)c(=O)c21,4.3,50.7*,0.163,0.5,0.4,61.1*
Cn1nccc1/C=C(/C#N)S(=O)(=O)c1ccccc1,18.8,29.6,1.36,0.7,0.8,18.2
CC(=O)Nc1ccccc1-c1nc2ccc(C(=O)N3CCN(c4cccc(C)c4)C(C)C3)cc2[nH]c1=O (configuration not stated),8.3,69.6*,-0.335,0.3,0.1,86.7*
CCN1C2=NCCCN2c2cc(C)c(C)cc21,-5.8,-13.6,-1.38,1.1,1.1,-10.0
O=C(/C=C/c1c(Cl)cccc1Cl)N1CCN(c2ncccn2)CC1,11.0,96.0*,-4.3*,0,0.5,51.6*
Nc1c(N(C(=O)Nc2ccc(Cl)c(Cl)c2)C2CCCC2)c(=O)[nH]c(=O)n1Cc1ccccc1,13.4,-25.1,x,1.3,1.1,-5.0
COc1ccc(C(=O)/C(=C\c2ccco2)N2C=CC=CC2=C(C#N)C#N)cc1,10.0,14.9,-6.84*,0.9,0.7,34.1
CC1=Nc2ccccc2/C1=C\c1nc(-c2ccc(C(F)(F)F)cc2)oc1O,125.8*[fluorescence artefact?],-5.4,-0.235,1.1,1.1,-15.0
COc1ccc(C2=CC(c3ccc(Cl)cc3)n3cnnc3N2)cc1OC (configuration not stated),x,25.2,-1.62,0.7,0.6,39.5
COc1ccc(CNC(=O)C(c2ccc(C)o2)N(C(=O)c2csnn2)c2ccc(C(C)C)cc2)cc1 (configuration not stated),-0.5,50.6*,-7.08*,0.5,0.5,52.3*
Cc1ccc(CSCCNC(=O)c2ccc(N(C)S(=O)(=O)c3ccccc3)cc2)cc1,1.6,8.2,-5.65*,0.9,0.1,86.5*
N#CCSc1ncnc2sc3c(c12)CCC3,9.0,22.0,x,0.8,1.5,-47.1
O=C(Nc1cc2c(cc1Br)OCCO2)c1cccs1,2.2,57.2*,-0.554,0.4,0.8,21.0
CCc1ccc(-c2nc(CN3CCCC(C(=O)NCCc4ccc(OC)c(OC)c4)C3)c(C)o2)cc1 (configuration not stated),-1.0,18.4,-5.8*,0.8,0.5,54.0*
Cc1ccc2[nH]cc(C(=O)CN3CCN(c4ccccn4)CC3)c2c1,11.0,87.0*,-0.1,0.1,0.2,83.7*
